Assay results published in ChEMBL document CHEMBL4312005, “Optimization of pyrrolizine-based Schiff bases with 4-thiazolidinone motif: Design, synthesis and investigation of cytotoxicity and anti-inflammatory potency” (Eur J Med Chem, 2020).

Columns and labels:
[1] = target: Prostaglandin G/H synthase 1 (Homo sapiens, UniProt P23219); experiment: Inhibition of human COX1 using arachidonic acid as substrate incubated for 2 mins by ELISA method
[2] = Selectivity index, ratio of IC50 for cytotoxicity against human MRC5 cells to IC50 for antiproliferative activity against human A2780 cells; settings: MRC5 cells versus A2780 cells
MCF7 [3] = experiment: Antiproliferative activity against human MCF7 cells assessed as reduction in cell growth incubated for 72 hrs by MTT assay; assay type: functional, cell-based; settings: MCF7, 72 h
Outline: (§1)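 MTT assay on MCF-7, A2780, HT29 and normal MRC5 fibroblast lines (ATCC) grown in DMEM with 10% FBS. Cells exposed to compounds for 72 h, then reduced MTT read at 570 nm.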

[4] = Selectivity index, ratio of IC50 for cytotoxicity against human MRC5 cells to IC50 for antiproliferative activity against human MCF7 cells; settings: MRC5 cells versus MCF7 cells
A2780 = experiment: Antiproliferative activity against human A2780 cells assessed as reduction in cell growth incubated for 72 hrs by MTT assay; assay type: functional, cell-based; settings: A2780, 72 h; outline: as §1
MRC5 = experiment: Cytotoxicity against human MRC5 cells assessed as reduction in cell growth incubated for 72 hrs by MTT assay; assay type: cell-based; settings: MRC5, 72 h; outline: as §1
[5] = Selectivity index, ratio of IC50 for cytotoxicity against human MRC5 cells to IC50 for antiproliferative activity against human HT-29 cells; settings: MRC5 cells versus HT-29 cells
MCF7 [6] = experiment: Antiproliferative activity against human MCF7 cells assessed as cell viability at 5 uM incubated for 48 hrs by MTT assay (reference value: 100 %); assay type: functional; settings: MCF7, 48 h, read-out: Activity
Outline: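 Preliminary single-dose screen by MTT assay. MCF-7 cells grown in DMEM/10% FBS were exposed to 5 μM compound for 48 h, and growth% was determined. Values are mean ± S.D., n = 6.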

HT-29 = experiment: Antiproliferative activity against human HT-29 cells assessed as reduction in cell growth incubated for 72 hrs by MTT assay; assay type: functional, cell-based; settings: HT-29, 72 h; outline: as §1
MCF7 [7] = experiment: Induction of apoptosis in human MCF7 cells assessed as late apoptotic cells at 1 uM incubated for 24 hrs by annexin V FITC and propidium iodide staining based flow cytometry (reference value: 0 to 2.5 %); assay type: functional
MCF7 [8] = experiment: Induction of apoptosis in human MCF7 cells assessed as necrotic cells at 1 uM incubated for 24 hrs by annexin V FITC and propidium iodide staining based flow cytometry (reference value: 4.1 to […]); assay type: functional
MCF7 [9] = experiment: Induction of apoptosis in human MCF7 cells assessed as early apoptotic cells at 10 uM incubated for 24 hrs by annexin V FITC and propidium iodide staining based flow cytometry (reference value: 0 to 9 %); assay type: functional
MCF7 [10] = experiment: Induction of apoptosis in human MCF7 cells assessed as necrotic cells at 5 uM incubated for 24 hrs by annexin V FITC and propidium iodide staining based flow cytometry (reference value: 4.1 to […]); assay type: functional
MCF7 [11] = experiment: Induction of apoptosis in human MCF7 cells assessed as viable cells at 1 uM incubated for 24 hrs by annexin V FITC and propidium iodide staining based flow cytometry (reference value: 76 to 95.9 %); assay type: functional; settings: MCF7, 24 h, read-out: Activity
MCF7 [12] = experiment: Cell cycle arrest in human MCF7 cells assessed as subG1 accumulation at 1 uM incubated for 24 hrs by propidium iodide based flow cytometry (reference value: 0.6 to 3 %); assay type: functional
MCF7 [13] = experiment: Cell cycle arrest in human MCF7 cells assessed as G2/M phase accumulation at 5 uM incubated for 24 hrs by propidium iodide based flow cytometry (reference value: 17.2 to 26.8 %); assay type: functional
MCF7 [14] = experiment: Cell cycle arrest in human MCF7 cells assessed as S phase accumulation at 1 uM incubated for 24 hrs by propidium iodide based flow cytometry (reference value: 17.3 to 28.5 %); assay type: functional
MCF7 [15] = experiment: Cell cycle arrest in human MCF7 cells assessed as subG1 accumulation at 10 uM incubated for 24 hrs by propidium iodide based flow cytometry (reference value: 0.6 to 3 %); assay type: functional
MCF7 [16] = experiment: Induction of apoptosis in human MCF7 cells assessed as viable cells at 5 uM incubated for 24 hrs by annexin V FITC and propidium iodide staining based flow cytometry (reference value: 76 to 95.9 %); assay type: functional; settings: MCF7, 24 h, read-out: Activity
MCF7 [17] = experiment: Cell cycle arrest in human MCF7 cells assessed as G1 accumulation at 1 uM incubated for 24 hrs by propidium iodide based flow cytometry (reference value: 49.6 to 55.1 %); assay type: functional
MCF7 [18] = experiment: Induction of apoptosis in human MCF7 cells assessed as late apoptotic cells at 10 uM incubated for 24 hrs by annexin V FITC and propidium iodide staining based flow cytometry (reference value: 0 to 2.5 %); assay type: functional
Rattus norvegicus [19] = experiment: Antiinflammatory activity against albino rats assessed as inhibition of carrageenan-induced paw edema at 0.5 mmol, po measured after 4 hrs relative to control; assay type: functional
Outline: (§2)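 Carrageenan rat paw edema (Winter method) in male and female adult albino rats (100-140 g). […] Swelling inhibition expressed as % of control at 2-4 h after carrageenan injection.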

MCF7 [20] = experiment: Cell cycle arrest in human MCF7 cells assessed as S phase accumulation at 10 uM incubated for 24 hrs by propidium iodide based flow cytometry (reference value: 17.3 to 28.5 %); assay type: functional
MCF7 [21] = experiment: Induction of apoptosis in human MCF7 cells assessed as necrotic cells at 10 uM incubated for 24 hrs by annexin V FITC and propidium iodide staining based flow cytometry (reference value: 4.1 to […]); assay type: functional
MCF7 [22] = experiment: Induction of apoptosis in human MCF7 cells assessed as late apoptotic cells at 5 uM incubated for 24 hrs by annexin V FITC and propidium iodide staining based flow cytometry (reference value: 0 to 2.5 %); assay type: functional
MCF7 [23] = experiment: Cell cycle arrest in human MCF7 cells assessed as G1 accumulation at 5 uM incubated for 24 hrs by propidium iodide based flow cytometry (reference value: 49.6 to 55.1 %); assay type: functional
MCF7 [24] = experiment: Cell cycle arrest in human MCF7 cells assessed as S phase accumulation at 5 uM incubated for 24 hrs by propidium iodide based flow cytometry (reference value: 17.3 to 28.5 %); assay type: functional
MCF7 [25] = experiment: Induction of apoptosis in human MCF7 cells assessed as viable cells at 10 uM incubated for 24 hrs by annexin V FITC and propidium iodide staining based flow cytometry (reference value: 76 to 95.9 %); assay type: functional; settings: MCF7, 24 h, read-out: Activity
MCF7 [26] = experiment: Cell cycle arrest in human MCF7 cells assessed as G2/M phase accumulation at 1 uM incubated for 24 hrs by propidium iodide based flow cytometry (reference value: 17.2 to 26.8 %); assay type: functional
MCF7 [27] = experiment: Cell cycle arrest in human MCF7 cells assessed as G2/M phase accumulation at 10 uM incubated for 24 hrs by propidium iodide based flow cytometry (reference value: 17.2 to 26.8 %); assay type: functional
Rattus norvegicus [28] = experiment: Antiinflammatory activity against albino rats assessed as inhibition of carrageenan-induced paw edema at 0.5 mmol, po measured after 2 hrs relative to control; assay type: functional; outline: as §2
MCF7 [29] = experiment: Induction of apoptosis in human MCF7 cells assessed as early apoptotic cells at 5 uM incubated for 24 hrs by annexin V FITC and propidium iodide staining based flow cytometry (reference value: 0 to 9 %); assay type: functional
MCF7 [30] = experiment: Cell cycle arrest in human MCF7 cells assessed as subG1 accumulation at 5 uM incubated for 24 hrs by propidium iodide based flow cytometry (reference value: 0.6 to 3 %); assay type: functional
MCF7 [31] = experiment: Cell cycle arrest in human MCF7 cells assessed as G1 accumulation at 10 uM incubated for 24 hrs by propidium iodide based flow cytometry (reference value: 49.6 to 55.1 %); assay type: functional
MCF7 [32] = experiment: Induction of apoptosis in human MCF7 cells assessed as early apoptotic cells at 1 uM incubated for 24 hrs by annexin V FITC and propidium iodide staining based flow cytometry (reference value: 0 to 9 %); assay type: functional
Rattus norvegicus [33] = experiment: Antiinflammatory activity against albino rats assessed as inhibition of carrageenan-induced paw edema at 25 mg/kg, po measured after 4 hrs relative to control; assay type: functional; outline: as §2
Rattus norvegicus [34] = experiment: Antiinflammatory activity against albino rats assessed as inhibition of carrageenan-induced paw edema at 25 mg/kg, po measured after 2 hrs relative to control; assay type: functional; outline: as §2

Prostaglandin G/H synthase 1, sequence (P23219 whole entry): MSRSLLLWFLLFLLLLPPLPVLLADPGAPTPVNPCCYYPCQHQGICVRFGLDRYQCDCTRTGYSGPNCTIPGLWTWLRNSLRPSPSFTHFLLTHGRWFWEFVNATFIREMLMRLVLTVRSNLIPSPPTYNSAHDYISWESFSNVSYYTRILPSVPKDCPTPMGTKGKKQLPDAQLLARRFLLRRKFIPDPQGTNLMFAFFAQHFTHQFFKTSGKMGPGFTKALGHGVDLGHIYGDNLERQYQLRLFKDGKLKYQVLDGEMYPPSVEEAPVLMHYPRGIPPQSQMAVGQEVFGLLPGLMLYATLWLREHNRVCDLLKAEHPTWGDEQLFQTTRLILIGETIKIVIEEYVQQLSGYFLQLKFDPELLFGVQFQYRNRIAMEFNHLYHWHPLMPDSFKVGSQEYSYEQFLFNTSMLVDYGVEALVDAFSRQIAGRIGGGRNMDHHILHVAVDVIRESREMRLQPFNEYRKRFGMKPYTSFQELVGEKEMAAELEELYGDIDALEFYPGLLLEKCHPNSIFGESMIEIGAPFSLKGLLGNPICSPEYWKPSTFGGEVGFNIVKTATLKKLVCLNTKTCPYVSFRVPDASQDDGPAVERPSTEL

## CC/C=N/c1c(C#N)c2n(c1C(=O)Nc1ccc(Br)cc1)CCC2
[1]
  IC50: 14.2 µM
[2]
  selectivity ratio: 24 to 152
MCF7 [3]
  IC50: 140 nM
[4]
  selectivity ratio: 24 to 152
A2780
  IC50: 270 nM
MRC5
  IC50: 21.2 µM
[5]
  selectivity ratio: 24 to 152
MCF7 [6]
  viability at 5 µM: 49%
HT-29
  IC50: 890 nM

## N#Cc1c(/N=C/c2ccc(O)cc2)c(C(=O)Nc2ccc(Br)cc2)n2c1CCC2
MCF7 [7]
  Activity: 9.8%
[1]
  IC50: 72 µM
MCF7 [8]
  Activity: 14.3%
MCF7 [9]
  Activity: 5%
MCF7 [10]
  Activity: 17.8%
MCF7 [11]
  viability at 1 µM: 65.7%
MCF7 [12]
  Activity: 0.4%
MCF7 [13]
  Activity: 22%
[2]
  selectivity ratio: 2 to 52
MCF7 [14]
  Activity: 54.1%
MCF7 [15]
  Activity: 0.8%
MCF7 [16]
  viability at 5 µM: 66.3%
MCF7 [17]
  Activity: 31.7%
MCF7 [3]
  IC50: 490 nM
[4]
  selectivity ratio: 2 to 52
MCF7 [18]
  Activity: 5.2%
Rattus norvegicus [19]
  inhibition (INH): 44.51%
MCF7 [20]
  Activity: 51.9%
MCF7 [21]
  Activity: 20.6%
MCF7 [22]
  Activity: 7.4%
MCF7 [23]
  Activity: 28.9%
MCF7 [24]
  Activity: 49.7%
MCF7 [25]
  viability at 10 µM: 69.2%
MCF7 [26]
  Activity: 14.2%
A2780
  IC50: 470 nM
MRC5
  IC50: 25 µM
MCF7 [27]
  Activity: 19.8%
[5]
  selectivity ratio: 2 to 52
Rattus norvegicus [28]
  inhibition (INH): 28.15%
MCF7 [29]
  Activity: 8.6%
MCF7 [6]
  viability at 5 µM: 69%
MCF7 [30]
  Activity: 0.4%
HT-29
  IC50: 14500 nM
MCF7 [31]
  Activity: 27.9%
MCF7 [32]
  Activity: 10.2%

## CCC1SCC(=O)N1c1c(C#N)c2n(c1C(=O)Nc1ccc(Cl)cc1)CCC2 (configuration not stated)
[1]
  IC50: > 100 µM
[2]
  selectivity ratio: 3 to 15
MCF7 [3]
  IC50: 210 nM
[4]
  selectivity ratio: 3 to 15
Rattus norvegicus [19]
  inhibition (INH): 32.48%
A2780
  IC50: 310 nM
MRC5
  IC50: 0.91 µM
Rattus norvegicus [28]
  inhibition (INH): 21.76%
HT-29
  IC50: 200 nM

## CCC1SCC(=O)N1c1c(C#N)c2n(c1C(=O)Nc1ccc(C)cc1)CCC2 (configuration not stated)
[1]
  IC50: > 100 µM
[2]
  selectivity ratio: 3 to 15
MCF7 [3]
  IC50: 470 nM
[4]
  selectivity ratio: 3 to 15
A2780
  IC50: 110 nM
MRC5
  IC50: 1.7 µM
HT-29
  IC50: 120 nM

## CCC1SCC(=O)N1c1c(C#N)c2n(c1C(=O)Nc1ccccc1)CCCC2 (configuration not stated)
[1]
  IC50: 65.4 µM
MCF7 [3]
  IC50: 840 nM
[4]
  selectivity ratio: 3 to 15
A2780
  IC50: 4240 nM
MRC5
  IC50: 11.1 µM
HT-29
  IC50: 2060 nM

## Cc1ccc(-c2cc(C(F)(F)F)nn2-c2ccc(S(N)(=O)=O)cc2)cc1 [CELECOXIB]
Rattus norvegicus [33]
  inhibition in vivo at 25 mg/kg: 67.4%
Rattus norvegicus [34]
  inhibition in vivo at 25 mg/kg: 37%

## N#Cc1c(/N=C/c2cccs2)c(C(=O)Nc2ccc(Br)cc2)n2c1CCC2
[1]
  IC50: > 100 µM
[2]
  selectivity ratio: 1 to 10
MCF7 [3]
  IC50: 9410 nM
[4]
  selectivity ratio: 1 to 10
A2780
  IC50: 19300 nM
MRC5
  IC50: 23.1 µM
[5]
  selectivity ratio: 1 to 10
MCF7 [6]
  viability at 5 µM: 77%
HT-29
  IC50: 3650 nM
